From ChEMBL document CHEMBL3124767, “Synthesis, biological evaluation and molecular modelling studies of 4-anilinoquinazoline derivatives as protein kinase inhibitors” (Bioorg Med Chem, 2014)

Tests used:
[1] = target: Glycogen synthase kinase-3 (Sus scrofa, UniProt B2LUN4+I6LNT8); test: Inhibition of GSK3 alpha/beta in pig brain using YRRAAVPPSPSLSRHSSPHQpSEDEEE as substrate by scintillation counting in presence of [gamma-33P]ATP
Outline: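 Native GSK-3α/β from porcine brain, run in triplicate in buffer A (10 mM MgCl2, 1 mM EGTA, 1 mM DTT, 25 mM Tris–HCl pH 7.5, 50 µg heparin/mL) with GS-1 peptide substrate and 15 µM [γ-33P]ATP final, 30 min at 30 °C; spotted on P81 phosphocellulose, acid-washed, counted. Single 10 µM screen, then dose–response (usually 0.01–10 µM) for IC50; blank-subtracted, % of uninhibited activity.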

[2] = target: Dual specificity protein kinase CLK1 (Homo sapiens, UniProt P49759); test: Inhibition of human recombinant GST-fused CLK1 expressed in Escherichia coli using GRSRSRSRSRSR as substrate
Dual specificity protein kinase CLK1, sequence (P49759 whole entry, the tested form may be a part): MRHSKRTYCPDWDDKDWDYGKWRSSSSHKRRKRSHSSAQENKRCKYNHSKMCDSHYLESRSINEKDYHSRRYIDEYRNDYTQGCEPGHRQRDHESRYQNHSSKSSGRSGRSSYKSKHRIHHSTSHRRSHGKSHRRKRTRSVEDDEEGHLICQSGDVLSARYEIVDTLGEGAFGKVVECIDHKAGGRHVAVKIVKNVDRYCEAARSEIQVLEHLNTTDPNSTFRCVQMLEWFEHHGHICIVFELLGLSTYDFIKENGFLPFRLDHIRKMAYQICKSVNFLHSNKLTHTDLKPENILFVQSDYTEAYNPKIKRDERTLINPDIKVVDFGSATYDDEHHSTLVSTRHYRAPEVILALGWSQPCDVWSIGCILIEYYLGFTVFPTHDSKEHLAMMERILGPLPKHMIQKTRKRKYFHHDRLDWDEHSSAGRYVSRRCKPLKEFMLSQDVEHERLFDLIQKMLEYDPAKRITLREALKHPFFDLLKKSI
Outline: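 GST-tagged human CLK1 made in E. coli. Buffer A (MgCl2, EGTA, DTT, 25 mM Tris-HCl pH 7.5, heparin) with 0.15 mg BSA/mL, RS peptide substrate at 1 µg/assay, 15 µM final ATP. Run 30 min at 30 °C in triplicate. Activity is given as % of the no-inhibitor maximum after blank subtraction. Compounds screened at 10 µM; IC50 from dose-response curves (usually 0.01–10 µM).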

[3] = Inhibition of CK1 delta/epsilon in pig brain using RRKHAAIGpSAYSITA as substrate by scintillation counting in presence of [gamma-33P]ATP; set-up: species or system Sus scrofa
[4] = target: Dual specificity tyrosine-phosphorylation-regulated kinase 1A (Rattus norvegicus, UniProt Q63470); test: Inhibition of rat recombinant GST-fused DYRK1A expressed in Escherichia coli using KKISGRLSPIMTEQ as substrate by scintillation counting in presence of [gamma-33P]ATP
[5] = target: Cyclin-dependent kinase 5/CDK5 activator 1 (Homo sapiens, UniProt Q00535); test: inhibition of human recombinant CDK5/p25 using histone H1 as substrate by scintillation counting in presence of [gamma-33P]ATP; format: protein-complex assay
Cyclin-dependent kinase 5/CDK5 activator 1, sequence (Q00535 whole entry): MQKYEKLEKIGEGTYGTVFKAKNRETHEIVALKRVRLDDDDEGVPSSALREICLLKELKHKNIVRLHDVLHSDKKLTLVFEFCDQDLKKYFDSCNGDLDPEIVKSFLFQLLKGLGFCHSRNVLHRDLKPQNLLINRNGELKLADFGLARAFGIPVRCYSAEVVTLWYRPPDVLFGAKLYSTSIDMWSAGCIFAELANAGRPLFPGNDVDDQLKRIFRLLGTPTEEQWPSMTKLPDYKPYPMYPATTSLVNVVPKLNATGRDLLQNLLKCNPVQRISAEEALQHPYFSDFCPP
Cyclin-dependent kinase 5/CDK5 activator 1, sequence (Q15078 whole entry, further chain): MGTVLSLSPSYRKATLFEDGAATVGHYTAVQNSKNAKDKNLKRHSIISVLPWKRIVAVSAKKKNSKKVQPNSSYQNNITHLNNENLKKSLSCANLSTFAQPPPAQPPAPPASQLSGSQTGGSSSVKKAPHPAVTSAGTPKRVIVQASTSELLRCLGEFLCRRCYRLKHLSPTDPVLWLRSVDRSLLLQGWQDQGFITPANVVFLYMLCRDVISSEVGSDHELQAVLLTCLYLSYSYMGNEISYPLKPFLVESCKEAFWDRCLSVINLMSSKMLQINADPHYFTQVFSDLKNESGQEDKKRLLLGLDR
Outline: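 Human recombinant CDK5/p25 in buffer A (Tris-HCl pH 7.5, MgCl2, EGTA, DTT, heparin) with 1 mg/mL histone H1 and 15 µM [γ-33P]ATP. Run 30 min at 30 °C in triplicate. P81 filter binding, phosphoric acid washes, scintillation counting. Activity is % of maximal after blank subtraction. Compounds screened at 10 µM; IC50 from dose-response curves.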

Structure (SMILES) | IC50 [1] | IC50 [2] | IC50 [3] | IC50 [4] | IC50 [5]
COc1cc2ncnc(Nc3ccc(C)c(C)c3)c2cc1OC | > 10 µM | > 10 µM | > 10 µM | > 10 µM | > 10 µM
COc1cc2ncnc(Nc3ccccc3)c2cc1OC | > 10 µM | ≥ 10 µM | > 10 µM | > 10 µM | > 10 µM
COc1cc2ncnc(Nc3cccc(C(F)(F)F)c3)c2cc1OC | > 10 µM | > 10 µM | > 10 µM | > 10 µM | > 10 µM
COc1cc2ncnc(Nc3ccc(NC(C)=O)cc3)c2cc1OC | > 10 µM | > 10 µM | > 10 µM | > 10 µM | > 10 µM
COc1cc2ncnc(Nc3ccc(C(C)=O)cc3)c2cc1OC | > 10 µM | ≥ 10 µM | > 10 µM | > 10 µM | > 10 µM
O=C1Nc2cc(Br)ccc2/C1=C1/Nc2ccccc2/C1=N\O [6BIO] | – | 2.1 µM | – | – | –
COc1ccc(Nc2ncnc3cc(OC)c(OC)cc23)cc1 | > 10 µM | > 10 µM | > 10 µM | > 10 µM | > 10 µM
COc1ccc(Nc2ncnc3cc(OC)c(OC)cc23)cc1OC | 3 µM | 1.5 µM | > 10 µM | ≥ 10 µM | > 10 µM
COc1cc2ncnc(Nc3ccc(OC(F)(F)F)cc3)c2cc1OC | > 10 µM | > 10 µM | > 10 µM | > 10 µM | > 10 µM
COc1cc2ncnc(Nc3ccc(C(F)(F)F)cc3)c2cc1OC | > 10 µM | > 10 µM | > 10 µM | > 10 µM | > 10 µM
COc1cc2ncnc(Nc3ccc(F)c(Cl)c3)c2cc1OC | > 10 µM | 7.6 µM | > 10 µM | > 10 µM | > 10 µM
